# Laboratory results: ChEMBL document CHEMBL2396577, “Design, synthesis and biological activity evaluation of desloratadine analogues as H1 receptor antagonists” (Bioorg Med Chem, 2013)
# Tests used:
# [1] = molecular target: Histamine H1 receptor (Cavia porcellus) (UniProt P31389); test: Antagonist activity at histamine H1 receptor in guinea pig ileum assessed as inhibition of histamine-induced smooth muscle spasm at 0.2 mg/mL after 3 mins (reference value: 1.27 +/- 5.65%); format: tissue-based; set-up: scale not given: the % may be the effect or the level left
# Chain of Histamine H1 receptor (Cavia porcellus) (P31389 whole entry): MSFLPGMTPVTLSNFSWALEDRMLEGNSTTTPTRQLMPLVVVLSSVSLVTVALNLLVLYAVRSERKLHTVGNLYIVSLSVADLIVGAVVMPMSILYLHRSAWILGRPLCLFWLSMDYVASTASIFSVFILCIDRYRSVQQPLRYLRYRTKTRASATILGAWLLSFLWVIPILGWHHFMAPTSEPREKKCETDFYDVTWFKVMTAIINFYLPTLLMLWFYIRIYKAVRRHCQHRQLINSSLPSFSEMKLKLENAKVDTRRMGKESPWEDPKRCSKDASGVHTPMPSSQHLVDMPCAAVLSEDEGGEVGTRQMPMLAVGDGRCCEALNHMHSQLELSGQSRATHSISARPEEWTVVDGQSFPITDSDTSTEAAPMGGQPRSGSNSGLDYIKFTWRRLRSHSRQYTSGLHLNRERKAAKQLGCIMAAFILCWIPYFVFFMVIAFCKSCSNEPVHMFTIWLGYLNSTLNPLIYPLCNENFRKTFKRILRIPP
# [2] = molecular target: Histamine H1 receptor (Cavia porcellus) (UniProt P31389); test: Antagonist activity at histamine H1 receptor in guinea pig ileum assessed as inhibition of histamine-induced smooth muscle contraction at 0.2 mg/mL after 3 mins (reference value: 3.37 +/- 1.05 g); format: tissue-based
# Cavia porcellus [3] = test: Antiasthamatic activity in histamine-induced guinea pig asthma model assessed as prolongation of asthmogenic latent period at 0.01 mg/kg, ig pretreated for 60 mins prior to histamine-challenge (reference value: 127.10 +/- 40.46 seconds); format: functional; conditions: route intragastric
# Mus musculus [4] = test: Toxicity in mouse assessed as effect on pentobarbital sodium-induced hypnotic effect measured as recovery of righting reflex at 100 mg/kg pretreated for 30 mins prior to pentobarbital sodium-challenge; format: organism-based; set-up: dose 100 mg/kg; conditions: in vivo
# Mus musculus [5] = test: Toxicity in mouse assessed as sleep abnormality at 0.05 to 0.2 mg/kg measured for 7 days; format: organism-based; set-up: dose 0.05-0.2 mg/kg; conditions: in vivo, 168 h
# Summary of the method: (§1)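 Groups of 10 received saline 10 mL/kg, desloratadine 1 mg/kg, or compound at a low dose (0.05 mg/kg) or high dose (0.2 mg/kg), all at a dosing volume of 10 mL/kg. Over the following seven days, mental state, body activity and abnormal signs were observed: sleep, excitement, irritability, convulsion, salivation and muscle tremor.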
# Mus musculus [6] = test: Toxicity in mouse assessed as excitement at 0.05 to 0.2 mg/kg measured for 7 days; format: organism-based; set-up: dose 0.05-0.2 mg/kg; conditions: in vivo, 168 h; summary of the method: as §1
# Mus musculus [7] = test: Toxicity in mouse assessed as change in mental state at 0.05 to 0.2 mg/kg measured for 7 days; format: organism-based; set-up: dose 0.05-0.2 mg/kg; conditions: in vivo, 168 h; summary of the method: as §1
# Mus musculus [8] = test: Toxicity in mouse assessed as change in body activity at 0.05 to 0.2 mg/kg measured for 7 days; format: organism-based; set-up: dose 0.05-0.2 mg/kg; conditions: in vivo, 168 h; summary of the method: as §1
# Ileum [9] = test: Toxicity in guinea pig ileum assessed as effect on acetylcholine-induced smooth muscle contraction at 1.4 ug/mL after 3 mins (reference value: 5.17 +/- 0.36 g); format: tissue-based, Cavia porcellus
# Mus musculus [10] = test: Toxicity in mouse assessed as muscle tremor at 0.05 to 0.2 mg/kg measured for 7 days; format: organism-based, Muscle tissue; set-up: dose 0.05-0.2 mg/kg; conditions: in vivo, 168 h; summary of the method: as §1
# Mus musculus [11] = test: Toxicity in mouse assessed as irritability at 0.05 to 0.2 mg/kg measured for 7 days; format: organism-based; set-up: dose 0.05-0.2 mg/kg; conditions: in vivo, 168 h; summary of the method: as §1
# Ileum [12] = test: Toxicity in guinea pig ileum assessed as effect on acetylcholine-induced smooth muscle spasm at 2 ug/mL after 3 mins (reference value: 1.31 +/- 3.66%); format: tissue-based, Cavia porcellus; conditions: in vivo
# Mus musculus [13] = test: Toxicity in mouse assessed as effect on pentobarbital sodium-induced hypnotic effect measured as loss of righting reflex latency at 200 mg/kg pretreated for 30 mins prior to pentobarbital sodium-challenge; format: organism-based; set-up: dose 200 mg/kg; conditions: in vivo
# Mus musculus [14] = test: Toxicity in mouse assessed as salivation at 0.05 to 0.2 mg/kg measured for 7 days; format: organism-based; set-up: dose 0.05-0.2 mg/kg; conditions: in vivo, 168 h; summary of the method: as §1
# Mus musculus [15] = test: Toxicity in mouse assessed as effect on pentobarbital sodium-induced hypnotic effect measured as recovery of righting reflex at 50 mg/kg pretreated for 30 mins prior to pentobarbital sodium-challenge; format: organism-based; set-up: dose 50 mg/kg; conditions: in vivo
# Mus musculus [16] = test: Toxicity in mouse assessed as effect on pentobarbital sodium-induced hypnotic effect measured as loss of righting reflex latency at 50 mg/kg pretreated for 30 mins prior to pentobarbital sodium-challenge; format: organism-based; set-up: dose 50 mg/kg; conditions: in vivo
# Mus musculus [17] = test: Toxicity in mouse assessed as convulsion at 0.05 to 0.2 mg/kg measured for 7 days; format: organism-based; set-up: dose 0.05-0.2 mg/kg; conditions: in vivo, 168 h; summary of the method: as §1
# Ileum [18] = test: Toxicity in guinea pig ileum assessed as effect on acetylcholine-induced smooth muscle spasm at 1.4 ug/mL after 3 mins (reference value: 1.31 +/- 3.66%); format: tissue-based, Cavia porcellus; conditions: in vivo
# Ileum [19] = test: Toxicity in guinea pig ileum assessed as effect on acetylcholine-induced smooth muscle contraction at 2 ug/mL after 3 mins (reference value: 5.17 +/- 0.36 g); format: tissue-based, Cavia porcellus
# Mus musculus [20] = test: Toxicity in mouse assessed as effect on pentobarbital sodium-induced hypnotic effect measured as loss of righting reflex latency at 1 mg/kg pretreated for 30 mins prior to pentobarbital sodium-challenge; format: organism-based; set-up: dose 1 mg/kg; conditions: in vivo
# Summary of the method: (§2)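 Mice, 10 per group. Groups: saline, pentobarbital alone, pentobarbital plus desloratadine 1 mg/kg, pentobarbital plus test agent at 0.05 or 0.2 mg/kg. 30 min after dosing, 1% pentobarbital sodium given i.p. at 100 mg/kg (10 mL/kg). Latency to loss of righting reflex and time to its recovery recorded, in min.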
# Cavia porcellus [21] = test: Antiasthamatic activity in histamine-induced guinea pig asthma model assessed as prolongation of asthmogenic latent period at 1 mg/kg, ig pretreated for 60 mins prior to histamine-challenge (reference value: 127.10 +/- 40.46 seconds); format: functional; conditions: route intragastric
# Mus musculus [22] = test: Toxicity in mouse assessed as effect on pentobarbital sodium-induced hypnotic effect measured as recovery of righting reflex at 1 mg/kg pretreated for 30 mins prior to pentobarbital sodium-challenge; format: organism-based; set-up: dose 1 mg/kg; conditions: in vivo; summary of the method: as §2
# Ileum [23] = test: Toxicity in guinea pig ileum assessed as effect on acetylcholine-induced smooth muscle contraction at 0.6 ug/mL after 3 mins (reference value: 5.17 +/- 0.36 g); format: tissue-based, Cavia porcellus
# Ileum [24] = test: Toxicity in guinea pig ileum assessed as effect on acetylcholine-induced smooth muscle spasm at 0.6 ug/mL after 3 mins (reference value: 1.31 +/- 3.66%); format: tissue-based, Cavia porcellus; conditions: in vivo
# Ileum [25] = test: Toxicity in guinea pig ileum assessed as effect on acetylcholine-induced smooth muscle spasm at 0.2 ug/mL after 3 mins (reference value: 1.31 +/- 3.66%); format: tissue-based, Cavia porcellus; conditions: in vivo
# Ileum [26] = test: Toxicity in guinea pig ileum assessed as effect on acetylcholine-induced smooth muscle contraction at 0.2 ug/mL after 3 mins (reference value: 5.17 +/- 0.36 g); format: tissue-based, Cavia porcellus
# Ileum [27] = test: Toxicity in guinea pig ileum assessed as effect on acetylcholine-induced smooth muscle contraction at 0.1 ug/mL after 3 mins (reference value: 5.17 +/- 0.36 g); format: tissue-based, Cavia porcellus
# Ileum [28] = test: Toxicity in guinea pig ileum assessed as effect on acetylcholine-induced smooth muscle spasm at 0.1 ug/mL after 3 mins (reference value: 1.31 +/- 3.66%); format: tissue-based, Cavia porcellus; conditions: in vivo
SMILES,Activity [1],Activity [2],Time (Cavia porcellus [3]),Time (Mus musculus [4]),Activity (Mus musculus [5]),Activity (Mus musculus [6]),Activity (Mus musculus [7]),Activity (Mus musculus [8]),Activity (Mus musculus [10]),Activity (Mus musculus [11]),Time (Mus musculus [13]),Activity (Mus musculus [14]),Time (Mus musculus [15]),Time (Mus musculus [16]),Activity (Mus musculus [17]),also measured
CN(C)CCCN1CCC(=C2c3ccc(Cl)cc3CCc3cccnc32)CC1,30.4%,2.66 g,212.8 s,–,–,–,–,–,–,–,–,–,–,–,–,–
Clc1ccc2c(c1)CCc1cccnc1C2=C1CCN(C2CCC(Cl)CC2)CC1 (stereo not given),61.1%,1.29 g,325.2 s,103 min,Non-toxic,Non-toxic,Non-toxic,Non-toxic,Non-toxic,Non-toxic,1.62 min,Non-toxic,82 min,1.61 min,Non-toxic,Activity (Ileum [9]): 5.59 g; Activity (Ileum [12]): 70.61%; Activity (Ileum [18]): 61.39%; Activity (Ileum [19]): 4.4 g
Clc1ccc2c(c1)CCc1cccnc1C2=C1CCNCC1 [DESLORATADINE],49.1%,1.67 g,–,–,–,–,–,–,–,–,–,–,–,–,–,Time (Mus musculus [20]): 2.23 min; Time (Cavia porcellus [21]): 278.2 s; Time (Mus musculus [22]): 93 min
Clc1ccc2c(c1)CCc1cccnc1C2=C1CCN(C2CCCCC2)CC1,29.4%,2.57 g,250.3 s,–,–,–,–,–,–,–,–,–,–,–,–,–
NCCCN1CCC(=C2c3ccc(Cl)cc3CCc3cccnc32)CC1,26%,2.36 g,182.8 s,–,–,–,–,–,–,–,–,–,–,–,–,–
ClCCCN1CCC(=C2c3ccc(Cl)cc3CCc3cccnc32)CC1,43%,1.81 g,256.9 s,120 min,Non-toxic,Non-toxic,Non-toxic,Non-toxic,Non-toxic,Non-toxic,1.58 min,Non-toxic,97 min,1.48 min,Non-toxic,Activity (Ileum [23]): 8.56 g; Activity (Ileum [9]): 5.68 g; Activity (Ileum [24]): 47.21%; Activity (Ileum [18]): 69.51%
Clc1ccc2c(c1)CCc1cccnc1C2=C1CCN(C2CC=CCC2)CC1 (stereo not given),28.3%,2.38 g,262.7 s,–,–,–,–,–,–,–,–,–,–,–,–,–
CCCN1CCC(=C2c3ccc(Cl)cc3CCc3cccnc32)CC1,42.5%,1.8 g,255.1 s,99 min,Non-toxic,Non-toxic,Non-toxic,Non-toxic,Non-toxic,Non-toxic,1.61 min,Non-toxic,76 min,1.47 min,Non-toxic,Activity (Ileum [23]): 4.38 g; Activity (Ileum [24]): 73.09%; Activity (Ileum [25]): 56.14%; Activity (Ileum [26]): 7.51 g
O=C1c2ccccc2C(=O)N1CCCN1CCC(=C2c3ccc(Cl)cc3CCc3cccnc32)CC1,26.6%,2.71 g,247.9 s,–,–,–,–,–,–,–,–,–,–,–,–,–
OC1CCC(N2CCC(=C3c4ccc(Cl)cc4CCc4cccnc43)CC2)CC1 (stereo not given),13%,2.93 g,222 s,–,–,–,–,–,–,–,–,–,–,–,–,–
OCCCN1CCC(=C2c3ccc(Cl)cc3CCc3cccnc32)CC1,45.2%,1.73 g,221.9 s,100 min,Non-toxic,Non-toxic,Non-toxic,Non-toxic,Non-toxic,Non-toxic,1.46 min,Non-toxic,76 min,1.54 min,Non-toxic,Activity (Ileum [9]): 6.72 g; Activity (Ileum [12]): 67.06%; Activity (Ileum [18]): 58.27%; Activity (Ileum [19]): 6.04 g
FCCCN1CCC(=C2c3ccc(Cl)cc3CCc3cccnc32)CC1,48.7%,1.74 g,269.4 s,123 min,Non-toxic,Non-toxic,Non-toxic,Non-toxic,Non-toxic,Non-toxic,1.45 min,Non-toxic,98 min,1.47 min,Non-toxic,Activity (Ileum [23]): 6.58 g; Activity (Ileum [24]): 62.47%; Activity (Ileum [25]): 54.35%; Activity (Ileum [26]): 9.11 g
CN1[C@@H]2CC[C@H]1CC(OC(=O)[C@H](CO)c1ccccc1)C2 (stereo partly drawn) [ENDO-ATROPINE],–,–,–,–,–,–,–,–,–,–,–,–,–,–,–,Activity (Ileum [27]): 3.47 g; Activity (Ileum [28]): 74.9%
